Reference: ChEMBL document CHEMBL4229410, “Facile construction of fused benzimidazole-isoquinolinones that induce cell-cycle arrest and apoptosis in colorectal cancer cells” (Bioorg Med Chem, 2018)
Active and inactive are the calls of the source. No cut-off for these calls is given here.

Tests used:
[1] = molecular target: Cyclin-dependent kinase 19 (Homo sapiens, UniProt Q9BWU1); assay: Binding affinity to human CDK11 (M1 to N360 residues) expressed in bacterial expression system by KINOMEscan assay
Chain of Cyclin-dependent kinase 19 (Q9BWU1 whole entry, the tested form may be a part, canonical isoform): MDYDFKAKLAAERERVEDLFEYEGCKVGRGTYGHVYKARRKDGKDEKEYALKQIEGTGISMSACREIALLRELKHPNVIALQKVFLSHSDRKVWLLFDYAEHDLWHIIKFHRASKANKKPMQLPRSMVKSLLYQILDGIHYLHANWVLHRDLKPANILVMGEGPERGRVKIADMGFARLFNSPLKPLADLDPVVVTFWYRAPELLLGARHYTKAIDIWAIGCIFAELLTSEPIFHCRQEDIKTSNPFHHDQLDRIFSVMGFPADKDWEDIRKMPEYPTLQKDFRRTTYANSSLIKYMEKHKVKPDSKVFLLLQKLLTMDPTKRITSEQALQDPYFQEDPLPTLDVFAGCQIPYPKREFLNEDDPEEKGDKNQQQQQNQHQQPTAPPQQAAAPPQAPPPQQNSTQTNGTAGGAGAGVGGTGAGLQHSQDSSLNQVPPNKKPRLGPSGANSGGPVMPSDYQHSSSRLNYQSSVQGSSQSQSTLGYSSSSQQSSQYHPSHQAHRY

[2] = molecular target: Phosphatidylinositol 4,5-bisphosphate 3-kinase catalytic subunit alpha isoform (Homo sapiens, UniProt P42336); assay: Binding affinity to human PIK3CA (R108 to N1068 residues) expressed in mammalian expression system by KINOMEscan assay
[3] = tested on: HT-29; assay: Induction of apoptosis in human HT-29 cells assessed as necrotic cells at 50 uM after 48 hrs by Annexin-V-FITC/propidium iodide staining based flow cytometry (reference value: 1.6%); format: functional
[4] = tested on: SW-620; assay: Induction of apoptosis in human SW620 cells assessed as reduction in BCL2 expression after 48 hrs by Western blot analysis; format: functional, cell-based
[5] = molecular target: cAMP-dependent protein kinase catalytic subunit alpha (Homo sapiens, UniProt P17612); assay: Binding affinity to human PKACalpha (G10 to F351 residues) expressed in bacterial expression system by KINOMEscan assay
[6] = molecular target: Mitogen-activated protein kinase 8 (Homo sapiens, UniProt P45983); assay: Binding affinity to full length human JNK1 (M1 to Q384 residues) expressed in mammalian expression system by KINOMEscan assay
[7] = molecular target: Protein kinase C epsilon type (Homo sapiens) (UniProt Q02156); assay: Inhibition of human PRKCE (A378 to P737 residues) expressed in mammalian expression system assessed as residual activity at 5 uM by KINOMEscan assay relative to control
Chain of Protein kinase C epsilon type (Homo sapiens) (Q02156 whole entry, the tested form may be a part): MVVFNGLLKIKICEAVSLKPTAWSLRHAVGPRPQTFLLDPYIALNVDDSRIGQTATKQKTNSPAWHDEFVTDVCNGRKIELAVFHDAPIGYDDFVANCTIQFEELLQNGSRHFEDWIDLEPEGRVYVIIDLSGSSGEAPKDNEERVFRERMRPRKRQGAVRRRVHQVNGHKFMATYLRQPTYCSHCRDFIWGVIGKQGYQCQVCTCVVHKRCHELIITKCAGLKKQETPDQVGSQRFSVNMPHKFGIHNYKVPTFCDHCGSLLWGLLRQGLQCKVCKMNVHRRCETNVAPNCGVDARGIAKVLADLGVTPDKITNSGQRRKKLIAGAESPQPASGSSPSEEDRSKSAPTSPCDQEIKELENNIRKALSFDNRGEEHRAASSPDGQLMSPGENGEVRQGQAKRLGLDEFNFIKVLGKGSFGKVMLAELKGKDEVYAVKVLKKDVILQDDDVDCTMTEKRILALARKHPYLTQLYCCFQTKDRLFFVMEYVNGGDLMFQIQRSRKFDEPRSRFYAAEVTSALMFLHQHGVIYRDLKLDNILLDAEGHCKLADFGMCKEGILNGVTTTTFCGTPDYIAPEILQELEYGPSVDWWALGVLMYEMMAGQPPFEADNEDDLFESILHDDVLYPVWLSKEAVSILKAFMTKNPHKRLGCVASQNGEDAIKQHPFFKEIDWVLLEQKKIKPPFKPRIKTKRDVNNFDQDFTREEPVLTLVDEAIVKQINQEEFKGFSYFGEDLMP

[8] = tested on: SW-620; assay: Antiproliferative activity against human SW620 cells after 48 hrs by BrdU/DAPI staining based immunofluorescence assay; format: functional, cell-based
Summary of the method: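 Cells seeded at 20,000 per well after reaching 80% confluence; exposed 48 h to 0, 25, 50, 75 μM, then 10 μM BrdU for 2 h. Paraformaldehyde fixation, 2 M HCl 30 min, 10% goat serum block, anti-BrdU primary overnight at 4 °C, secondary 120 min at room temperature, DAPI 300 nM. Fluorescence microscopy; percent BrdU-positive nuclei, mean ± SD of three independent experiments.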

[9] = molecular target: RAC-beta serine/threonine-protein kinase (Homo sapiens, UniProt P31751); assay: Inhibition of human AKT2 expressed in bacterial expression system assessed as residual activity at 5 uM by KINOMEscan assay relative to control
Chain of RAC-beta serine/threonine-protein kinase (P31751 whole entry, the tested form may be a part): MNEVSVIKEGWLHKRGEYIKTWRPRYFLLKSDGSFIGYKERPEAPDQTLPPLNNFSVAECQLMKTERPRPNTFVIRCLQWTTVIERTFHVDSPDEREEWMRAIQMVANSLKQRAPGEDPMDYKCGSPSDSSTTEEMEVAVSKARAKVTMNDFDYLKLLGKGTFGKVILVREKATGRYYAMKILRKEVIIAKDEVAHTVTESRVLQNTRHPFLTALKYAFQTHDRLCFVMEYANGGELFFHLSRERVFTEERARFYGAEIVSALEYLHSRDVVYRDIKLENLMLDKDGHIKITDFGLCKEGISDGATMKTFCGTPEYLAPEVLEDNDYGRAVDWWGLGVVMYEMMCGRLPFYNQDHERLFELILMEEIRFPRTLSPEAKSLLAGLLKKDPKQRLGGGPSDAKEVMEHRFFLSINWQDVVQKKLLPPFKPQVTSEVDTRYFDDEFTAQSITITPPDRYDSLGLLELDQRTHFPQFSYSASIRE

[10] = molecular target: 3-phosphoinositide-dependent protein kinase 1 (Homo sapiens) (UniProt O15530); assay: Inhibition of full length human PDPK1 (M1 to Q556 residues) expressed in bacterial expression system assessed as residual activity at 5 uM by KINOMEscan assay relative to control
[11] = molecular target: T1, Platelet-derived growth factor receptor alpha (Homo sapiens, UniProt P16234); assay: Inhibition of human PDGFRA (V575 to D1002 residues) expressed in mammalian expression system assessed as residual activity at 5 uM by KINOMEscan assay relative to control
T1 sequence (P16234 whole entry, the tested form may be a part): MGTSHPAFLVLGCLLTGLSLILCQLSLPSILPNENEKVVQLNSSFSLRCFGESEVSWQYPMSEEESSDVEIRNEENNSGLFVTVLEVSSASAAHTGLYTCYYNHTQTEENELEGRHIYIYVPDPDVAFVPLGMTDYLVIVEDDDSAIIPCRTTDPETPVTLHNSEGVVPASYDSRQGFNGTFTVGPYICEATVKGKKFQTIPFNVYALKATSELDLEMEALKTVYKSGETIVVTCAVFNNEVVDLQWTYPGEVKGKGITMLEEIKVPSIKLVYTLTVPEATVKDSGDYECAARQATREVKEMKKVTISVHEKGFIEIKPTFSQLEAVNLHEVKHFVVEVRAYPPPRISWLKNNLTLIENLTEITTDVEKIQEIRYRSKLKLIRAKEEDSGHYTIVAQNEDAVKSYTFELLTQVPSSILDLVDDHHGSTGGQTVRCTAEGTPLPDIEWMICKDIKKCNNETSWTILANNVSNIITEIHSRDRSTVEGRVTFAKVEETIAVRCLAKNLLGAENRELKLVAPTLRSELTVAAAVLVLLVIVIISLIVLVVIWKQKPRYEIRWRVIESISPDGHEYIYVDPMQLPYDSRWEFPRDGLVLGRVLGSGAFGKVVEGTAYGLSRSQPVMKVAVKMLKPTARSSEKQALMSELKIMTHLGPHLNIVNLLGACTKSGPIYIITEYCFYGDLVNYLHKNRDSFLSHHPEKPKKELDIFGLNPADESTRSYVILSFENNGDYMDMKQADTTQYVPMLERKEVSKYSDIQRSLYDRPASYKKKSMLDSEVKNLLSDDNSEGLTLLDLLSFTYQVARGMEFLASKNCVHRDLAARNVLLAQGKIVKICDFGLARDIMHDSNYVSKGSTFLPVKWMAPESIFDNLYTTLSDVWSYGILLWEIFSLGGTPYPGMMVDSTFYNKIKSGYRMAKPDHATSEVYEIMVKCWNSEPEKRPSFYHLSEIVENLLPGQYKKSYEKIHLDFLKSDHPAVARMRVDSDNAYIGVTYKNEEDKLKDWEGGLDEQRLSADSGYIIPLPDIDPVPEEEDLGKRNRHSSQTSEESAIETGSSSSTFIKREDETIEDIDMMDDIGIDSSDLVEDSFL

[12] = molecular target: Serine/threonine-protein kinase RIO2 (Homo sapiens, UniProt Q9BVS4); assay: Binding affinity to human RIOK2 (M1 to D313 residues) expressed in mammalian expression system by KINOMEscan assay
Chain of Serine/threonine-protein kinase RIO2 (Q9BVS4 whole entry, the tested form may be a part): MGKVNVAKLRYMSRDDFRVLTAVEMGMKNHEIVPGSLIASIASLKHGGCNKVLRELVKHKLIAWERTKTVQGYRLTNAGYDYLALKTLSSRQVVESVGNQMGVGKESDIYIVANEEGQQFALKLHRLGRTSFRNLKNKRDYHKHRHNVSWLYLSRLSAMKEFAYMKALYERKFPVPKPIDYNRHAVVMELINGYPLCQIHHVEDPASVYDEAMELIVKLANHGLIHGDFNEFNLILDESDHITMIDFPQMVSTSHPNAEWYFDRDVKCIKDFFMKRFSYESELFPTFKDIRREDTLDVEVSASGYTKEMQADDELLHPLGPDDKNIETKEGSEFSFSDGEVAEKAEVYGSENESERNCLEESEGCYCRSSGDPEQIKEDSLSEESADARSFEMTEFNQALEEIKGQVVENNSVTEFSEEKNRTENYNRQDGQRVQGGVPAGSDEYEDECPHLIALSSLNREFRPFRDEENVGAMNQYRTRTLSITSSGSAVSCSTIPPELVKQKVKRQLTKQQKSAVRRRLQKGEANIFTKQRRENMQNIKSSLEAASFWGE

[13] = molecular target: Proto-oncogene tyrosine-protein kinase Src (Homo sapiens, UniProt P12931); assay: Binding affinity to human SRC (L240 to L536 residues) expressed in bacterial expression system by KINOMEscan assay
Chain of Proto-oncogene tyrosine-protein kinase Src (P12931 2-536 limits assumed): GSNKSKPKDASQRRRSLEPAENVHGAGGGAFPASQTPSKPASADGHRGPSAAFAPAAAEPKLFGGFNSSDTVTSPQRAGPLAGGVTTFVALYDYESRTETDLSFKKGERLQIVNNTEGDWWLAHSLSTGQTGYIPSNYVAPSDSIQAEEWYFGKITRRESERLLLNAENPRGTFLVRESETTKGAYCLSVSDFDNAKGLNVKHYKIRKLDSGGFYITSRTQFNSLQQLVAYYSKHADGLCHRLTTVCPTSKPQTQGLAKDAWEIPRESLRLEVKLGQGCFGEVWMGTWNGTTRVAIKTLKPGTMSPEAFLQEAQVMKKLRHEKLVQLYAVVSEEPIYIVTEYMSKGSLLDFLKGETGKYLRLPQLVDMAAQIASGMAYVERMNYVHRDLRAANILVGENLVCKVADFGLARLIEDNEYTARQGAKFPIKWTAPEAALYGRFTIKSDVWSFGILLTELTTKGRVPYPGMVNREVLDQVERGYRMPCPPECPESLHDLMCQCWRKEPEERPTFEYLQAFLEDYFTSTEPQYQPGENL

[14] = molecular target: T1, Platelet-derived growth factor receptor alpha; assay: Binding affinity to human PDGFRA (V575 to D1002 residues) expressed in mammalian expression system by KINOMEscan assay
[15] = species: Homo sapiens; assay: Inhibition of PI3K in human SW620 cells assessed as reduction in AKT phosphorylation at T308 residue up to 75 uM after 48 hrs by Western blot analysis; format: cell-based
[16] = molecular target: High affinity nerve growth factor receptor (Homo sapiens, UniProt P04629); assay: Inhibition of human TRKA (G475 to G790 residues) expressed in mammalian expression system assessed as residual activity at 5 uM by KINOMEscan assay relative to control
[17] = molecular target: RAF proto-oncogene serine/threonine-protein kinase (Homo sapiens, UniProt P04049); assay: Binding affinity to human RAF1 (I330 to T640 residues) expressed in bacterial expression system by KINOMEscan assay
[18] = molecular target: Serine/threonine-protein kinase PLK1 (Homo sapiens, UniProt P53350); assay: Binding affinity to human PLK1 (A33 to F325 residues) expressed in mammalian expression system by KINOMEscan assay
[19] = molecular target: Serine/threonine-protein kinase PAK 2 (Homo sapiens, UniProt Q13177); assay: Inhibition of partial length human PAK2 (P151 to R525 residues) expressed in bacterial expression system assessed as residual activity at 5 uM by KINOMEscan assay relative to control
[20] = molecular target: Tyrosine-protein kinase ABL1 (Homo sapiens, UniProt P00519, T315I); assay: Binding affinity to human phosphorylated ABL1 T315I mutant (S229 to K512 residues) expressed in mammalian expression system by KINOMEscan assay
[21] = molecular target: T2, Cyclin-dependent kinase 16 (Homo sapiens, UniProt Q00536); assay: Inhibition of human PCTK1 (G160 to A474 residues) expressed in mammalian expression system assessed as residual activity at 5 uM by KINOMEscan assay relative to control
T2 sequence (Q00536 whole entry, the tested form may be a part): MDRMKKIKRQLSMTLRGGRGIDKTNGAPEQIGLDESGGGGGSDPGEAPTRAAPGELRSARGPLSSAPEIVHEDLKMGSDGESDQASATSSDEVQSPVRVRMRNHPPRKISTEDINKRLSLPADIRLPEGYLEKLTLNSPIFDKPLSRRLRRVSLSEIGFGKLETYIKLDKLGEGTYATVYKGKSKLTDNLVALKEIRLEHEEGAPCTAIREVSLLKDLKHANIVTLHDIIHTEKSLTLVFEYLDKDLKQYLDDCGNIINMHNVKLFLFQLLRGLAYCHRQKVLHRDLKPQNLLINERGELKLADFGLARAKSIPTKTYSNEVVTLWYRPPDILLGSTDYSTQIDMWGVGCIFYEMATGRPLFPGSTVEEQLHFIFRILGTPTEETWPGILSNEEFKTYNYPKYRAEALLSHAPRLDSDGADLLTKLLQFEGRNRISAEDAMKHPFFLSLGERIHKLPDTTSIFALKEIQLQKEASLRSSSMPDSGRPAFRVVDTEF

[22] = molecular target: T2, Cyclin-dependent kinase 16; assay: Binding affinity to human PCTK1 (G160 to A474 residues) expressed in mammalian expression system by KINOMEscan assay
[23] = species: Homo sapiens; assay: Inhibition of PI3K in human SW620 cells assessed as reduction in AKT phosphorylation at S473 residue up to 75 uM after 48 hrs by Western blot analysis; format: cell-based
[24] = molecular target: Cyclin-dependent kinase 7 (Homo sapiens, UniProt P50613); assay: Binding affinity to full length human CDK7 (M1 to L344 residues) expressed in mammalian expression system by KINOMEscan assay
Chain of Cyclin-dependent kinase 7 (P50613 whole entry, the tested form may be a part): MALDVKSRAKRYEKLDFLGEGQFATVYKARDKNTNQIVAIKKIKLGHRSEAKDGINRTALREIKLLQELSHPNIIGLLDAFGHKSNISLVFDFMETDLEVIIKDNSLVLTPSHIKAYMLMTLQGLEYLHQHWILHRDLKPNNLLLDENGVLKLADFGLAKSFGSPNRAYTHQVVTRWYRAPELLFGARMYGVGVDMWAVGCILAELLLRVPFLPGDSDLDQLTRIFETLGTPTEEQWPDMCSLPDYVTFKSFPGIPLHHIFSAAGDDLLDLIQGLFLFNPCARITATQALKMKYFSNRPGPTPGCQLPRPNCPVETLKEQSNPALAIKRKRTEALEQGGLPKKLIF

CC(C)CN(C(=O)c1cccnc1)c1c2ccccc2c(=O)n2c1[nH]c1ccccc12
Kd [1]: ≥ 5 µM
Kd [2]: ≥ 5 µM
Activity [3]: 4.4%
Activity [4]: Dose-dependent effect
Kd [5]: ≥ 5 µM
Kd [6]: ≥ 5 µM
Activity [7]: 100%
Activity [8]: Dose-dependent effect
Activity [9]: 100%
Activity [10]: 93%
Activity [11]: 100%
Kd [12]: ≥ 5 µM
Kd [13]: ≥ 5 µM
Kd [14]: ≥ 5 µM
inhibition [15]: Active
Activity [16]: 84%
Kd [17]: ≥ 5 µM
Kd [18]: ≥ 5 µM
Activity [19]: 100%
Kd [20]: ≥ 5 µM
Activity [21]: 95%
Kd [22]: ≥ 5 µM
inhibition [23]: Active
Kd [24]: ≥ 5 µM
